# Among all 300,000 compounds or so, about 4,400 (1.5%) were called active. Many of the other results were omitted from the sample, so actives are more common in it than they were. Unmarked numbers belong to inactive results.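 The calls were made as follows: active = mean inhibition across valid replicates above about 55% (limit read from the data); inconclusive = mean below that limit but half or more replicates reach it; inactive = mean below it, under half of replicates reach it.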
# Assay: inhibitors of intracellular T. cruzi growth, primary screen, luminescence, NIH3T3 host cells (AID 1885);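 also: signal also drops with host cell toxicity which is not excluded here; 0% = plate median of DMSO wells and 100% = zero luminescence signal; higher percent means less beta-gal luminescence so fewer parasites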
# Conditions: T. cruzi beta-gal in NIH3T3, luminescence, 90 h; hits give high values; concentration not given here
# Summary of the method: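 Test system: β-gal T. cruzi (Tulahuen C4) inside NIH/3T3 cells / Quantity: 5,000 cells/well / Measured by: luminescence from GalScreen with 0.05% NP40, read after 60 min / Medium: DMEM plus 2% FBS / Measure: parasite load inhibition, % / Reagent: Tulahuen C4 trypomastigotes, 5000/well / Schedule: co-culture of at least 90 h after 3 h attachment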
row,SMILES,inhibition
1,Cc1c(NC(=O)CSc2cccc3cccnc23)c(=O)n(-c2ccccc2)n1C,67.7% (active)
2,O=C(NCCc1csc(-c2ccccc2)n1)c1ccccc1F,66.1% (active)
3,CSCCC(NC(=O)c1ccco1)C(=O)Nc1cc(C)ccn1 (stereo not drawn),-2.39%
4,O=C(Nc1nc2ccc([N+](=O)[O-])cc2s1)c1ccc(S(=O)(=O)N2CCCc3ccccc32)cc1,73.8% (active)
5,Cc1ccc(Cc2nnc(SCC(=O)Nc3ccc(C)cc3C)[nH]c2=O)cc1,-8.53%
6,CCN1CCN(CCNC(=O)c2ccc(/C=C3/Sc4ccccc4N(Cc4cccc(C)c4)C3=O)cc2)CC1,59% (active)
7,Cc1ccc(NC(=O)Nc2cccc(C(F)(F)F)c2)nc1,11.1%
8,OC(COCCC12CC3CC(CC(C3)C1)C2)CN1CCCCC1 (stereo not drawn),62% (active)
9,CC1CCN(C(=O)c2cccc(S(=O)(=O)N3CCCc4ccccc43)c2)CC1,12.1%
10,Cc1cc(C)c(S(=O)(=O)n2cc(C(C)C(N)C(=O)O)c3ccccc32)c(C)c1 (stereo not drawn),-6.09%
11,CCc1c(C)nc(SCC(=O)NC2CCCC2)[nH]c1=O,-9.04%
12,Cc1ccc(C)c(N2CCN(C(=O)CCCCn3c(=O)[nH]c4ccccc4c3=O)CC2)c1,4.26%
13,O=C(NCc1ccc(Cl)cc1)C(=O)NCC1CCCN1S(=O)(=O)c1cccs1 (stereo not drawn),12.8%
14,Cc1nc2nc(CSc3nc4ccccc4s3)cc(=O)n2[nH]1,-6.18%
15,CC(=O)c1ccc(S(=O)(=O)NCc2nnnn2-c2ccccc2)cc1,-4.22%
16,COc1ccc2c(CC(=O)OCC(=O)Nc3ccccc3[N+](=O)[O-])coc2c1,16.9%
17,Fc1ccccc1COc1cccc2cccnc12,-0.777%
18,CCC(=O)Nc1nc2ccccc2n1Cc1ccccc1C,45.5%
19,O=S(=O)(Nc1ccc(O)c2ccccc12)c1ccc(OC(F)(F)F)cc1,8.4%
20,CC(C)(C)N1C(=O)[C@H]2[C@@H](c3ccc(Br)cc3)N3C(=O)N(c4cccc(Cl)c4)C(=O)[C@@]3(C)[C@H]2C1=O,-6.33%
21,C/C(=N\NC(=O)Cc1ccc(Br)cc1)c1cccnc1,-9.89%
22,Cc1nc(N2CCC(C)CC2)c2c(C)c(C(=O)Nc3cc(F)ccc3C)sc2n1,49.5%
23,Cc1sc(NC(=O)C2=COCCO2)c(C#N)c1C,6.24%
24,Cc1c(Cl)c([N+](=O)[O-])nn1CCCC(=O)NC(C)c1ccccc1 (stereo not drawn),6.9%

row,SMILES,inhibition
1,Cc1cc(OCCCN2CCN(Cc3ccccc3)CC2)ccc1[N+](=O)[O-],55.7% (active)
2,O=C(OCC(=O)N1CCCC1=O)c1cc(S(=O)(=O)N2CCOCC2)ccc1Cl,-8.41%
3,CN(CCOc1ccccc1)C(=O)c1cc(COc2c(F)cccc2F)on1,-2.25%
4,Cc1ccc(C(C)(C)C)c(OCCCCN2CCCC2)c1,27.7%
5,Cc1ccc(OCCCCN2CCCCC2)c(Br)c1,54.8% (active)
6,COc1ccc(CCNC(=O)C(=O)NCC2CCCN2S(=O)(=O)c2cccs2)cc1OC (stereo not drawn),17.5%
7,CCOc1ccc(-n2c(SCC(=O)OC)nc3sc4c(c3c2=O)CCN(C)C4)cc1,5.98%
8,COc1ccccc1NS(=O)(=O)c1ccc(C(=O)N2CCN(c3ccccc3O)CC2)cc1,0.881%
9,COc1cc(C(=O)NCC(=O)NCCSc2ccc(Br)cc2)cc(OC)c1OC,-6.77%
10,O=C(NCCN1CCOCC1)c1ccc(/C=C2\Sc3ccccc3N(Cc3ccc(F)cc3)C2=O)cc1,10.9%
11,COc1ccc(-c2cc(C(=O)N(C)CC(=O)Nc3ccccc3Cl)c3ccccc3n2)cc1OC,9.44%
12,COc1ccccc1/C=N/Nc1nc(C)c(C(C)=O)s1,6.16%
13,FC(F)Oc1ccccc1NC(=S)Nc1cccc(Cl)c1Cl,0.408%
14,CC(NC(=O)CSc1nc2c(cc1C#N)CN(C)CC2)c1ccccc1 (stereo not drawn),1.88%
15,Cc1nnc(N/N=C/c2ccccn2)[nH]c1=O,60.9% (active)
16,CCN(CC)CCN(C(=O)c1ccc(N2C(=O)CCC2=O)cc1)c1nc2cc3c(cc2s1)OCO3,40.8%
17,S=C(Nc1ccc(Br)cc1Cl)NC1CCN(Cc2ccccc2)CC1,60.4% (active)
18,S=C(Nc1ccc(Br)cc1)NC1CCN(Cc2ccccc2)CC1,42%
19,CC12CCC(=O)N1C(C(=O)Nc1ccc(F)c(F)c1F)CS2 (stereo not drawn),-7.75%
20,O=C(COC(=O)c1ccc([N+](=O)[O-])cc1Cl)NC(=O)c1ccccc1,-9.49%
21,NNC(=O)CSc1nnc(-c2ccccc2)n1-c1ccccc1,-6.88%
22,O=C(c1ccc2nc(N3CCOCC3)sc2c1)N1CCN(c2ccc(Cl)cc2)CC1,2.47%
23,CC1(c2cccc([N+](=O)[O-])c2)CC(C)(C)N(C(=O)c2ccccc2)c2ccccc21 (stereo not drawn),37.9%
24,CC(C)(C)NC(=O)CN1CCC(NC(=O)C23CC4CC(CC(C4)C2)C3)CC1,26.6%

row,SMILES,inhibition
1,Cc1cc2nc3n(c2cc1C)CC1CC(C(=O)NCCC(C)C)N(C)C31 (stereo not drawn),-2.62%
2,COc1ccc(C(=NN)c2ccc(OC)cc2)cc1,-17.9%
3,COc1ccc(C2=NN(C(C)=O)C(c3ccccc3)C2)cc1 (stereo not drawn),-1.39%
4,O=C(C1=C[C@H](C2CC2)C[C@H](OCc2ccc(CO)cc2)O1)N1CCN(Cc2ccccc2)CC1,59.7% (active)
5,COc1ccc(C[C@H]2CN3C(=NC[C@H]3C)N2CCNC(=O)CCC2CCCCC2)cc1,-4.54%
6,CC(C)CN(C(=O)COC(=O)c1ccc2ccccc2c1)c1c(N)n(Cc2ccccc2)c(=O)[nH]c1=O,2.62%
7,COc1ccc(CN2CCCC(CNC(=O)c3ccc(F)cc3)C2)cc1OC (stereo not drawn),45.9%
8,COc1ccc2oc(=O)cc(CN3CCOCC3)c2c1,-6.42%
9,COc1ccc(S(=O)(=O)N2CCOC23CCN(S(=O)(=O)c2ccc([N+](=O)[O-])cc2)CC3)cc1,61.5% (active)
10,CC(=O)Nc1ccc(Nc2c3ccccc3nc3ccccc23)cc1,59.7% (active)
11,COC(=O)c1cnc(Nc2cc(C)ccc2OC)c2ccccc12,-8.82%
12,O=C(COC(=O)c1ncc(Cl)c(Cl)c1Cl)NNC(=O)c1ccccc1,-29.7%
13,CCOc1ncccc1C(=O)NNC(=O)c1cccc(S(=O)(=O)Nc2ccccc2OC)c1,0.733%
14,C1CC1Cc1noc(CN2CCN(CC3CC3)CC2)n1,1.1%
15,O=C(Nc1ccc(OC(F)(F)F)cc1)c1ccc2c(c1)no[n+]2[O-],34.6%
16,O=S(=O)(c1ccccc1)N1CCC(c2ccccc2)CC1,0.981%
17,COc1ccc(NS(=O)(=O)c2cc(NC(=O)C3CCCCC3)ccc2N2CCOCC2)cc1,8.84%
18,CCOc1ccc(N(C)Cc2cc(=O)oc3ccc(OC)cc23)cc1,79.2% (active)
19,CC1=NCCN1S(=O)(=O)c1cccc([N+](=O)[O-])c1,7.48%
20,Cn1c(=O)c(=O)n(C)c2cc(S(=O)(=O)NCCN3CCN(c4ccccc4F)CC3)ccc21,56% (active)
21,O=C(NC1CCCCC1)C1CC(=O)N(CCc2ccccc2)C1 (stereo not drawn),-16.2%
22,O=C(Cc1ccc(F)cc1)NC1CCCC1,-10.7%
23,COc1cccc2sc(N(CCCN(C)C)C(=O)CCS(=O)(=O)c3ccccc3)nc12,-2.98%
24,CC(Nc1nc(N2CCOCC2)nc2ccccc12)c1ccccc1 (stereo not drawn),31.7%

row,SMILES,inhibition
1,CC(C)C(c1nnnn1C1CCCCC1)N1CCN(C(=O)c2ccco2)CC1 (stereo not drawn),-11.6%
2,CC1CCCCN1S(=O)(=O)c1ccc(S(=O)(=O)N(CC(=O)Nc2ccccc2)Cc2cccs2)cc1 (stereo not drawn),57.2% (active)
3,c1ccc2c(C[n+]3csc4ccccc43)cccc2c1,59.8% (active)
4,COc1cc(N)c(Cl)cc1C(=O)OCC(=O)c1ccc2c(c1)NC(=O)CO2,-2.39%
5,CC(=O)c1ccc(S(=O)(=O)NC2CC(=O)N(c3ccc4c(c3)OCCO4)C2)cc1 (stereo not drawn),0.0508%
6,Oc1ccc(N=Nc2nccs2)c(O)c1,47.7%
7,Cn1ccc(=Nc2ccc(NC(=O)c3ccc(N=c4ccn(C)c5ccc([N+](=O)[O-])cc45)cc3)cc2)cc1,33.3%
8,CCS(=O)(=O)c1ccc(C(=O)NC)c(Cl)c1Cl,-1.91%
9,Cc1cccc(NC(=O)c2ccc([N+](=O)[O-])o2)c1,41.2%
10,COc1ccc(N(CC(=O)Nc2cccc3ccccc23)S(C)(=O)=O)c(OC)c1,-7.06%
11,NS(=O)(=O)c1cccc(NC(=O)CN2CCCc3ccccc32)c1,-16.2%
12,Cc1ccc(S(=O)(=O)NCCN2CCOCC2)cc1C,1.47%
13,COc1ccc2oc(=O)cc(-c3cc4ccccc4o3)c2c1,0.932%
14,COc1ccc(C(=O)Cc2cnn(-c3ccccc3)c2)c(O)c1,33.1%
15,Cn1c(=O)c(=O)n(C)c2cc(S(=O)(=O)NCCc3ccccc3)ccc21,-8.33%
16,CCn1nc(C)c(NC(=O)/C=C/c2ccc(OC)c(COc3ccc(Br)cc3)c2)c1C,68.5% (active)
17,COc1ccc(C2CC(c3ccccc3)=NN2C(=O)CSc2nccc(=O)[nH]2)cc1 (stereo not drawn),-0.127%
18,N#C/C(=C\C1=C(N2CCOCC2)C(=C\c2ccccc2)/CC1)C(=O)Nc1ccccc1F,57.8% (active)
19,COc1ccc(NC(=O)c2cc(-c3ccc(C)o3)nc3ccccc23)cc1,14.8%
20,Cc1cc(Nc2ccc(Br)cc2)nc2ccccc12,32.6%
21,CCC(C)N(C(=O)Cn1nc(C)c([N+](=O)[O-])c1C)C1CCS(=O)(=O)C1 (stereo not drawn),-2.7%
